Test results as given in ChEMBL document CHEMBL1127424, “7-azetidinylquinolones as antibacterial agents. 2. Synthesis and biological activity of 7-(2,3-disubstituted-1-azetidinyl)-4-oxoquinoline- and -1,8-naphthyridine-3-carboxylic acids. Properties and structure-activity relationships of quinolones with an azetidine moiety” (J Med Chem, 1994).
≈ marks a conversion by molar mass, not a printed value.

Legend:
Enterobacter cloacae = test: In vitro minimum inhibitory concentration for Enterobacter cloacae ATCC 23355; type: functional
Bacillus cereus = test: In vitro minimum inhibitory concentration for Bacillus cereus ATCC 11778; type: functional
How it was run: (§1)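 Serial 2-fold agar dilution in Mueller Hinton medium, run alongside a reference quinolone. Inoculum adjusted to 10⁸ cfu/mL; compound range 0.007–16 μg/mL.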

Pseudomonas aeruginosa = test: In vitro minimum inhibitory concentration for Pseudomonas aeruginosa ATCC 10145; type: functional; how it was run: as §1
[1] = HPLC capacity factor (k'); type: ADME
How it was run: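 Ion-pair reversed-phase HPLC on ODS-2 (10 μm) at 45 °C. Mobile phase: 10 mM sodium heptanesulfonate plus 50 mM KH2PO4 (pH 3.5)–methanol 45:55, 1 mL/min. Samples at 100 μg/mL in DMF, injected in duplicate, UV 280 nm. k' = (tR − t0)/t0.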

Bacillus subtilis = test: In vitro minimum inhibitory concentration for Bacillus subtilis ATCC 6633; type: functional; how it was run: as §1
[2] = test system: Staphylococcus epidermidis; test: In vitro minimum inhibitory concentration for Staphylococcus epidermidis ATCC 155-1; type: functional; how it was run: as §1
Proteus vulgaris = test: In vitro minimum inhibitory concentration for Proteus vulgaris ATCC 8427; type: functional; how it was run: as §1
Mus musculus [3] = test: Evaluation of efficacy on systemic infections Pseudomonas aeruginosa HS-116, after oral administration in mice; type: functional
How it was run: (§2)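 Single oral dose given immediately after infection, one of four doses per group, chosen from in vitro activity. Survival scored after one week. ED50 (total mg/kg protecting 50%) interpolated from survival rates.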

Enterococcus faecalis = test: In vitro minimum inhibitory concentration for Streptococcus faecalis ATCC 10541; type: functional; how it was run: as §1
Staphylococcus aureus = test: In vitro minimum inhibitory concentration for Staphylococcus aureus ATCC 25178; type: functional; how it was run: as §1
[4] = AUC (0-4 hr) ug/ml/h; type: ADME, cell-free; design: time < 4 hr; concentration or dose not given beside the values; settings: plasma
How it was run: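 Mice dosed once orally at 50 mg/kg; blood taken from groups of six mice at 0.5, 1, 2 and 4 h. Serum drug assayed by disk agar diffusion bioassay (Bacillus subtilis ATCC 6633 on Seed Agar, 37 °C, 18 h), giving total activity.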

Mus musculus [5] = test: Evaluation of efficacy on systemic infections Staphylococcus aureus HS-93, after oral administration in mice; type: functional; how it was run: as §2
Mus musculus [6] = test: Evaluation of efficacy on systemic infections Escherichia coli HM-42, after oral administration in mice; type: functional; how it was run: as §2
Morganella morganii = test: In vitro minimum inhibitory concentration for Morganella morganii ATCC 8019; type: functional; how it was run: as §1
Escherichia coli = test: In vitro minimum inhibitory concentration for Escherichia coli ATCC 10799; type: functional; how it was run: as §1
Klebsiella pneumoniae = test: In vitro minimum inhibitory concentration to inhibit Klebsiella pneumoniae ATCC 10031; type: functional; how it was run: as §1
[7] = Measured ionization constant (pKa); type: physicochemical; settings: read-out: pKa1
How it was run: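 Spectrophotometric titration at 20 ± 1 °C, 0.1 M ionic strength, pH varied with H2SO4 or NaOH made up in the compound stock. Absorbance followed at compound-specific wavelengths chosen from 200–400 nm scans. pKa1 and pKa2 taken as the inflection points of the two-step absorbance vs pH curve.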

[8] = Solubility (buffer pH 7.4); type: physicochemical; settings: read-out: S
How it was run: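 Excess solid shaken in 0.05 M phosphate buffer pH 7.4 for 24 h at 25 °C. Suspension filtered through 0.22 μm, discarding the first portion. Filtrate diluted in 0.1 N HCl or 0.1 N NaOH and read by UV at the compound's absorbance maximum.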

SMILES | MIC (Enterobacter cloacae) | MIC (Bacillus cereus) | MIC (Pseudomonas aeruginosa) | Log k' [1] | MIC (Bacillus subtilis) | MIC [2] | MIC (Proteus vulgaris) | MIC (Enterococcus faecalis) | MIC (Staphylococcus aureus) | AUC [4] | MIC (Morganella morganii) | MIC (Escherichia coli) | MIC (Klebsiella pneumoniae) | pKa [7] | solubility [8] | ED50 (Mus musculus [3]) | ED50 (Mus musculus [5]) | ED50 (Mus musculus [6])
NC1CN(c2c(F)cc3c(=O)c(C(=O)O)cn(C4CC4)c3c2Cl)C1 | – | – | – | -0.0264 | – | – | – | – | – | – | – | – | – | 5.96 | – | – | – | –
NC1CN(c2cc3c(cc2F)c(=O)c(C(=O)O)cn3C2CC2)C1 | – | – | – | -0.0607 | – | – | – | – | – | – | – | – | – | 6.49 | – | – | – | –
CC[N+](C)(C)C1CN(c2cc3c(cc2F)c(=O)c(C(=O)O)cn3C2CC2)C1 | – | – | – | – | – | – | – | – | – | – | – | – | – | 6.46 | – | – | – | –
C[C@H]1N(c2c(F)cc3c(=O)c(C(=O)O)cn(C4CC4)c3c2F)C[C@]1(C)O | 0.5 µg/mL (≈ 1.37 µM) | 0.12 µg/mL (≈ 0.329 µM) | 2 µg/mL (≈ 5.49 µM) | 0.6899 | 0.015 µg/mL (≈ 0.0412 µM) | 0.12 µg/mL (≈ 0.329 µM) | 0.25 µg/mL (≈ 0.686 µM) | 0.5 µg/mL (≈ 1.37 µM) | 0.12 µg/mL (≈ 0.329 µM) | – | 0.5 µg/mL (≈ 1.37 µM) | 1 µg/mL (≈ 2.74 µM) | 0.015 µg/mL (≈ 0.0412 µM) | – | – | – | – | –
C[C@H]1[C@H](N)CN1c1c(F)cc2c(=O)c(C(=O)O)cn3c2c1SCC3 | 0.25 µg/mL (≈ 0.716 µM) | 1 µg/mL (≈ 2.86 µM) | 2 µg/mL (≈ 5.72 µM) | -0.1195 | 0.25 µg/mL (≈ 0.716 µM) | 0.5 µg/mL (≈ 1.43 µM) | 1 µg/mL (≈ 2.86 µM) | 8 µg/mL (≈ 22.9 µM) | 1 µg/mL (≈ 2.86 µM) | – | 0.25 µg/mL (≈ 0.716 µM) | 0.5 µg/mL (≈ 1.43 µM) | 0.25 µg/mL (≈ 0.716 µM) | – | – | – | – | –

The next lines start with results.

MIC (Enterobacter cloacae) | MIC (Bacillus cereus) | MIC (Pseudomonas aeruginosa) | Log k' [1] | MIC (Bacillus subtilis) | MIC [2] | MIC (Proteus vulgaris) | MIC (Enterococcus faecalis) | MIC (Staphylococcus aureus) | AUC [4] | MIC (Morganella morganii) | MIC (Escherichia coli) | MIC (Klebsiella pneumoniae) | pKa [7] | solubility [8] | SMILES | ED50 (Mus musculus [3]) | ED50 (Mus musculus [5]) | ED50 (Mus musculus [6])
0.06 µg/mL (≈ 0.156 µM) | 0.25 µg/mL (≈ 0.649 µM) | 1 µg/mL (≈ 2.59 µM) | 0.0755 | 0.06 µg/mL (≈ 0.156 µM) | 0.25 µg/mL (≈ 0.649 µM) | 0.25 µg/mL (≈ 0.649 µM) | 0.5 µg/mL (≈ 1.3 µM) | 0.25 µg/mL (≈ 0.649 µM) | 16900 ng·h/mL | 0.06 µg/mL (≈ 0.156 µM) | 0.12 µg/mL (≈ 0.311 µM) | 0.015 µg/mL (≈ 0.0389 µM) | – | – | C[C@H]1[C@H](N)CN1c1cc2c(cc1F)c(=O)c(C(=O)O)cn2-c1ccc(F)cc1 | 109 mg/kg | 7.5 mg/kg | 2.9 mg/kg
0.06 µg/mL (≈ 0.143 µM) | 0.03 µg/mL (≈ 0.0715 µM) | 0.25 µg/mL (≈ 0.596 µM) | 0.2581 | 0.03 µg/mL (≈ 0.0715 µM) | 0.06 µg/mL (≈ 0.143 µM) | 0.25 µg/mL (≈ 0.596 µM) | 0.25 µg/mL (≈ 0.596 µM) | 0.03 µg/mL (≈ 0.0715 µM) | – | 0.06 µg/mL (≈ 0.143 µM) | 0.06 µg/mL (≈ 0.143 µM) | 0.03 µg/mL (≈ 0.0715 µM) | – | – | C[C@H]1[C@H](N)CN1c1c(F)cc2c(=O)c(C(=O)O)cn(-c3ccc(F)cc3)c2c1Cl | 37.9 mg/kg | 1.3 mg/kg | 3.6 mg/kg
0.015 µg/mL (≈ 0.0434 µM) | 0.25 µg/mL (≈ 0.724 µM) | 2 µg/mL (≈ 5.79 µM) | 0.1421 | 0.015 µg/mL (≈ 0.0434 µM) | 0.12 µg/mL (≈ 0.347 µM) | 0.25 µg/mL (≈ 0.724 µM) | 2 µg/mL (≈ 5.79 µM) | 0.25 µg/mL (≈ 0.724 µM) | 3800 ng·h/mL | 0.06 µg/mL (≈ 0.174 µM) | 0.06 µg/mL (≈ 0.174 µM) | 0.03 µg/mL (≈ 0.0869 µM) | – | 1.3 µg/mL (≈ 3.76 µM) | C[C@H]1N(c2cc3c(cc2F)c(=O)c(C(=O)O)cn3C2CC2)C[C@]1(C)N | – | – | –
0.12 µg/mL (≈ 0.33 µM) | 0.12 µg/mL (≈ 0.33 µM) | 2 µg/mL (≈ 5.5 µM) | 0.1399 | 0.015 µg/mL (≈ 0.0413 µM) | 0.12 µg/mL (≈ 0.33 µM) | 0.25 µg/mL (≈ 0.688 µM) | 2 µg/mL (≈ 5.5 µM) | 0.12 µg/mL (≈ 0.33 µM) | 14700 ng·h/mL | 0.12 µg/mL (≈ 0.33 µM) | 0.12 µg/mL (≈ 0.33 µM) | 0.015 µg/mL (≈ 0.0413 µM) | – | 55.9 µg/mL (≈ 154 µM) | CC[C@H]1[C@@H](N)CN1c1c(F)cc2c(=O)c(C(=O)O)cn(C3CC3)c2c1F | – | – | –
0.06 µg/mL (≈ 0.172 µM) | 0.12 µg/mL (≈ 0.344 µM) | 2 µg/mL (≈ 5.74 µM) | 0.1644 | 0.015 µg/mL (≈ 0.0431 µM) | 0.12 µg/mL (≈ 0.344 µM) | 0.25 µg/mL (≈ 0.718 µM) | 1 µg/mL (≈ 2.87 µM) | 0.12 µg/mL (≈ 0.344 µM) | 16500 ng·h/mL | 0.12 µg/mL (≈ 0.344 µM) | 0.06 µg/mL (≈ 0.172 µM) | 0.015 µg/mL (≈ 0.0431 µM) | – | – | C[C@H]1[C@H](N)CN1c1nc2c(cc1F)c(=O)c(C(=O)O)cn2C(C)(C)C | – | – | –
0.12 µg/mL (≈ 0.347 µM) | 0.25 µg/mL (≈ 0.724 µM) | 2 µg/mL (≈ 5.79 µM) | 0.1708 | 0.015 µg/mL (≈ 0.0434 µM) | 0.25 µg/mL (≈ 0.724 µM) | 0.25 µg/mL (≈ 0.724 µM) | 4 µg/mL (≈ 11.6 µM) | 0.25 µg/mL (≈ 0.724 µM) | 3600 ng·h/mL | 0.25 µg/mL (≈ 0.724 µM) | 0.12 µg/mL (≈ 0.347 µM) | 0.015 µg/mL (≈ 0.0434 µM) | – | 42.2 µg/mL (≈ 122 µM) | CC[C@H]1[C@@H](N)CN1c1cc2c(cc1F)c(=O)c(C(=O)O)cn2C1CC1 | – | – | –
0.25 µg/mL (≈ 0.752 µM) | 0.25 µg/mL (≈ 0.752 µM) | 4 µg/mL (≈ 12 µM) | 0.3299 | 0.015 µg/mL (≈ 0.0451 µM) | 0.25 µg/mL (≈ 0.752 µM) | 0.25 µg/mL (≈ 0.752 µM) | 2 µg/mL (≈ 6.02 µM) | 0.25 µg/mL (≈ 0.752 µM) | – | 0.5 µg/mL (≈ 1.5 µM) | 0.5 µg/mL (≈ 1.5 µM) | 0.25 µg/mL (≈ 0.752 µM) | – | – | C[C@H]1[C@@H](O)CN1c1cc2c(cc1F)c(=O)c(C(=O)O)cn2C1CC1 | – | – | –
